From PubChem BioAssay
DENV2 CPE rescue: protects cells from dengue virus 2 cytopathic effect | DENV2-infected cells, cytopathic effect rescue, plate reader | 350,000 tested, 1.7% active | AID 651640 | CPE inhibition, % at 9.99 µM; in the data active means CPE inhibition above about 20%, passing the limit was not always enough; inconclusive means no clear call, values can overlap the other calls; tested in BHK-21 cells;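 further: 0% = median of neutral control wells and 100% = median of positive control wells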
Cneo AK release: Cryptococcus neoformans lysis via adenylate kinase release. C. neoformans lysis, adenylate kinase release luminescence, 4 h; normalised: neutral wells 0, clomiphene wells 100. lysis activity, % at 15 µM. 360,000 tested, 0.2% active. AID 651654;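 active means mean lysis activity across replicates of at least 80%, whatever share of replicates individually reach that level; inactive means mean lysis activity below 80%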
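Assay system: Cryptococcus neoformans yeast cells / Dosing: single-point compound dose / Timing: 4 h at 37 °C static, read 1 h later / Measured by: luminescence of released adenylate kinase using an AK detection reagent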
ERp5 inh: inhibitors of human ERp5 | ERp5 insulin aggregation, absorbance 650 nm, 90 min | inhibition, % at 9.99 µM | 350,000 tested, 0.05% active | AID 651711;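 active means mean replicate inhibition above about 25%, with every replicate also reaching it, limit read from the data, passing the limit was not always enough; inconclusive means only one of those two criteria met; inactive means neither criterion met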
CFTR F508del cor: CFTR F508del correction in bronchial cells; activity (quench increase), % at 7.58 µM; AID 720511; 350,000 tested, 0.36% active; CFBE cells, YFP halide quenching; stimulated with forskolin plus potentiator P3; % fluorescence drop versus neutral controls;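 active means mean added fluorescence quench of at least 8% versus neutral control, with both replicates also reaching 8%; inconclusive means only one of the mean or replicate conditions met; inactive means mean below 8% and not both replicates reaching 8%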;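 further: cells transiently co-express mutant CFTR-F508del with the halide-sensitive YFP; corrector assay measuring rescue of mutant channel to the surface after 24 h compound exposure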
C2C12 statin: suppression of simvastatin myotoxicity; C2C12 myotubes + simvastatin, ATP luminescence, 48 h; scaled: DMSO 0, geranylgeraniol control 100; rescue of ATP level, % at 7.49 µM; 330,000 tested, 0.78% active; AID 602340;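 active means mean ATP rescue above about 67%, or every replicate alone reaching that limit, limit read from the data, passing the limit was not always enough; inconclusive means no clear call, values can overlap the other calls; inactive means mean under the limit and some replicate under it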;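 further: myotubes were challenged with 10 µM simvastatin during compound exposure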
PDI turbidity: PDI (human) enzyme inhibition | inhibition, % at 10 µM | P07237 | PDI insulin aggregation turbidity, A650, 90 min | 350,000 tested, 0.052% active;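 active means mean inhibition across replicates of 30% or more, whatever share of single replicates reach that level; inconclusive means mean inhibition below 30% while every single replicate reaches 30%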
Target sequence (P07237 whole entry, looked up): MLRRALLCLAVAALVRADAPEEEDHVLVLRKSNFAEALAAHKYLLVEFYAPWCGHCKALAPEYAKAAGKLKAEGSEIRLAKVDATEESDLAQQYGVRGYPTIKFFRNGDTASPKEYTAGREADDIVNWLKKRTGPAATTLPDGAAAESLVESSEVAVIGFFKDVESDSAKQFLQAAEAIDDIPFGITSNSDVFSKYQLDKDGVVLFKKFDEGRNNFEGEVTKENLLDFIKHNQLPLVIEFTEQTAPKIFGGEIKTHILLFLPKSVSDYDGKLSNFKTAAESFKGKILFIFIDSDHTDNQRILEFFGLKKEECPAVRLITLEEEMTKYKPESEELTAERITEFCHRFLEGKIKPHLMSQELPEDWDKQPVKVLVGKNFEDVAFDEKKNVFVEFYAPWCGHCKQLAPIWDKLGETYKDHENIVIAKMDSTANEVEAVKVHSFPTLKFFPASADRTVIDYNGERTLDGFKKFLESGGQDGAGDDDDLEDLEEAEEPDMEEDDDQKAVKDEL
The depositor's hits bear a star; ? = inconclusive; / = no result shown. Shown are actives, neighbours in structure and some others; about 2.3% of the full set was active somewhere.

SMILES	DENV2 CPE rescue	Cneo AK release	ERp5 inh	CFTR F508del cor	C2C12 statin	PDI turbidity
CCN1[C@@H]2Cn3c(ccc(-c4cccc(C(=O)N(C)C)c4)c3=O)[C@H]1[C@@H](C(=O)OC)[C@@H]2CO	-3	-4	-14	5	-24	/
COC(=O)[C@H]1[C@H](CO)[C@H]2Cn3c(ccc(-c4ccccc4)c3=O)[C@@H]1N2CC1CCCCC1	-2	0	1	1	2	/
O=C(Cc1cccnc1)N1CCCCN2[C@H](CO)[C@H](c3ccc(/C=C/c4ccccc4)cc3)[C@H]2C1	25*	6	-1	1	/	/
COC(=O)[C@H]1[C@H](CO)[C@H]2Cn3c(ccc(C4=CCCC4)c3=O)[C@@H]1N2C(=O)C1CCCCC1	/	/	/	/	8	/
C[C@H]1CN([C@@H](C)CO)C(=O)CCCn2cc(nn2)CO[C@H]1CN(C)C(=O)Oc1cccc2ccccc12	/	/	/	2	15	/
COc1cc(/C=C/c2nc3ccccc3c(=O)n2-c2ccc(O)cc2)ccc1O	-1	-1	0	-1	117*	-2
O=C1C(=O)c2cccc3cccc1c23	9	/	-3	4	/	1
O=C1NC(=O)N(c2ccc3c(c2)OCO3)C(=O)/C1=C/c1ccc(N2CCCC2)o1	77*	/	3	-1	/	-25
C#CCNc1ccncc1S(=O)(=O)NC(=O)NC(C)C	/	3	/	/	128*	-12
COc1ccc(-c2ccc3c(c2)CN(C(=O)NC2CCCCC2)Cc2cnnn2-3)cc1	24*	0	-3	1	26	/
CC(=O)c1ccc2c(c1)C1C(Cl)C(Sc3ccccc3[N+](=O)[O-])CC1C(c1ccccc1[N+](=O)[O-])N2 (stereo not drawn)	/	0	/	/	81*	1
Cc1ccccc1-[n+]1c(-c2ccccc2)cc(-c2ccccc2)cc1-c1ccccc1	76*	-4	1	4	-180	20
CC1(C)OC(c2ccccc2)=C/C(=C/C=C2C(=O)NC(=O)NC2=O)O1	3	/	0	14*	/	-4
COC(=O)[C@H]1[C@H](CO)[C@H]2Cn3c(ccc(-c4ccccc4F)c3=O)[C@@H]1N2	-1	-3	5	/	-30	/
Oc1ccccc1-[n+]1c(-c2ccccc2)cc(-c2ccccc2)cc1-c1ccccc1	/	1	5	0	-176	7
COc1ccc(-n2c(/C=C/c3ccc(O)c(O)c3)nc3ccccc3c2=O)cc1	-5	-1	3	3	3	-3
O=C(Nc1ccc(C(F)(F)F)cc1)OC1CN2CCC1CC2 (stereo not drawn)	39*	/	1	-1	/	1
CCCN1[C@@H]2c3cccc(=O)n3C[C@H]1[C@H](CO)[C@H]2C(=O)N(C)C	-2	-1	0	/	3	/
COC1CC2C=C(C)C=CC=CC(=O)NC(c3ccccc3)CC=CCCC(O)CC(=O)C2=C1O (stereo not drawn)	-4	/	2	12*	/	/
C=CCN1CC[C@]23c4c5ccc(O)c4OC2C(O)C=CC3[C@H]1C5 (stereo partly drawn)	131*	1	4	-3	-1	-2
COc1cccc(-c2ccc([C@H]3[C@@H](CO)N4CCCCN(C(=O)Cc5ccncc5)C[C@@H]34)cc2)c1	27*	0	2	0	/	/
O=C(Cc1ccccc1)N1CC2(C1)[C@H](c1ccccc1)[C@@H](CO)N2Cc1cccc(F)c1	3	/	-3	?	/	/
COC(=O)[C@@H]1[C@@H](CO)[C@@H]2Cn3c(ccc(-c4ccccc4F)c3=O)[C@H]1N2C(=O)C1CCC1	2	-7	-2	4	16	/
CN1/C(=C\C=Nc2ccccc2)C(C)(C)c2ccccc21	/	-1	/	/	85*	-2
O=C1NC(=S)N(c2ccc(Cl)cc2)C(=O)/C1=C/N1CCN(C(=O)c2ccco2)CC1	/	/	/	/	77*	-5
SMILES	DENV2 CPE rescue	Cneo AK release	ERp5 inh	CFTR F508del cor	C2C12 statin	PDI turbidity
O=P(Oc1ccc(-c2ccccc2)cc1)(N1CC1)N1CC1	-1	0	-1	9.9*	13	-4
C/C=C/c1ccc([C@H]2[C@@H](CO)N3CCCCN(C(=O)Cc4ccncc4)C[C@@H]23)cc1	140*	-2	-4	-1	24	/
COc1ccc(C#Cc2ccc([C@H]3[C@H](CO)N4CCCCN(C(=O)Cc5ccncc5)C[C@@H]34)cc2)cc1	-11	0	2	0	/	/
CN1/C(=C\C=C2C(=O)NC(=O)NC2=O)C(C)(C)c2ccccc21	-3	/	-2	?	/	1
CNc1ccc2oc(C[C@H]3O[C@@]4(CC[C@H]3C)O[C@H]([C@H](C)C(=O)c3ccc[nH]3)[C@H](C)C[C@H]4C)nc2c1C(=O)O	43*	-2	1	3	-263	-7
C/C=C/c1ccc(C2[C@@H]3CN(C(=O)c4cnccn4)C[C@H]2N3)cc1 (stereo partly drawn)	-1	/	-2	-1	/	/
O=C1C(=O)c2ccccc2-c2ccccc21	4	-6	4	-7	-239	167*
CC=Cc1ccc2n(c1=O)C[C@@H]1[C@@H](CO)[C@H](C(=O)OC)[C@H]2N1S(=O)(=O)c1cccc(C)c1 (mixture of isomers)	-5	1	4	/	-16	/
CCOC(=O)[C@]12Cc3cc(Cl)ccc3[C@H]1N(Cc1ccccc1)C(=O)c1ccccc12	14	-3	5	-1	29	7
O=C1NC(=S)N(c2ccc(F)cc2)C(=O)/C1=C\c1ccoc1	/	3	/	/	-2	4
COc1cccc(-c2ccc([C@H]3[C@@H](CO)N4CCCCN(C(=O)Cc5ccncc5)C[C@H]34)cc2)c1	-1	0	-1	-2	/	/
N#Cc1cccc(-c2ccc([C@@H]3[C@@H](CO)N4CCCCN(C(=O)Cc5ccccc5)C[C@@H]34)cc2)c1	38*	1	-2	-3	/	/
COc1ccc(C#Cc2ccc([C@@H]3[C@H](CO)N4CCCCN(C(=O)Cc5cccnc5)C[C@@H]34)cc2)cc1	27*	4	-3	-4	/	/
N#Cc1cccc(-c2ccc([C@H]3[C@H]4CN(C(=O)Cc5ccncc5)CCCCN4[C@H]3CO)cc2)c1	-8	-1	1	1	/	/
COc1ccc2c3c1OC1C(O)C=CC4[C@@H](C2)N(C)CC[C@]314 (stereo partly drawn)	-22	0	-2	1	1	5
N#Cc1cccc(-c2ccc([C@@H]3[C@H]4CN(C(=O)Cc5ccccc5)CCCCN4[C@H]3CO)cc2)c1	1	-3	-2	-1	/	/
O=C(O)[C@@H]1[C@@H](CO)[C@@H]2Cn3c(ccc(-c4cccc(F)c4)c3=O)[C@H]1N2CCc1ccccc1	-3	-3	5	1	-19	/
C/C=C/c1ccc([C@H]2[C@@H](CO)N3CCCCN(C(=O)Cc4ccncc4)C[C@H]23)cc1	?	-3	-1	0	-17	/
